Data reported in paper PMC12640659 (Chemmedchem, 2025).
In brackets after ≈: the same amount, converted by molar mass. Where two headings read alike, the source gives them in different places.

What was measured:
[1] = system: K. pneumoniae ST512‐K30BO; test: Antibacterial resazurin assay, drug-resistant K. pneumoniae; format: cell-based, Klebsiella pneumoniae; details: 6 h; for MIC: Klebsiella pneumoniae, read-out: MIC K. pneumoniae; for MIC K. pneumoniae: resazurin, drug‐resistant ST512 strain, sixth column pair of SI-15
Method in brief: (§1)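 Twofold dilutions of test compound (100–0.78 μM) were incubated with mid-log bacteria in LB broth at 37 °C for 6 h. Precultures were grown in LB for P. aeruginosa, S. aureus and E. coli, and in TSB for A. baumannii and K. pneumoniae. Cultures were diluted 1:1000, except S. aureus at 1:500. Resazurin (0.13 mg mL−1 solution) was added for 15–30 min and fluorescence read at 560/590 nm. Assays were run in duplicate with novobiocin and nalidixic acid controls, and MIC was fitted by nonlinear regression.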

[2] = system: E. coli ATCC 10536; test: Antibacterial resazurin assay, E. coli; format: cell-based, Escherichia coli; details: for MIC: Escherichia coli, ATCC10536, 6 h, read-out: MIC E. coli; for MIC E. coli: resazurin, 6 h, mean ± SD
Method in brief: as §1

[3] = system: E. coli ATCC 10536; test: Time-kill kinetics, E. coli; format: cell-based, Escherichia coli; details: at 1x and 4x MICs, up to 5 h
Method in brief: (§2)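 At 0.5, 1, 2, 3, 4 and 5 h, samples were pelleted, resuspended in 10 mM MgSO4 and serially diluted tenfold. Dilutions were spotted on LB agar for 16 h at 37 °C, and growth was compared visually with the untreated control.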

[4] = system: A. baumannii ATCC 19606; test: Antibacterial resazurin assay, A. baumannii; format: cell-based, Acinetobacter baumannii; details: for MIC: Acinetobacter baumannii, ATCC19606, 6 h, read-out: MIC A. baumannii; for MIC A. baumannii: resazurin, 6 h, mean ± SD
Method in brief: as §1

[5] = system: P. aeruginosa ATCC 27853; test: Antibacterial resazurin assay, P. aeruginosa; format: cell-based, Pseudomonas aeruginosa; details: for MIC: Pseudomonas aeruginosa, ATCC27853, 6 h, read-out: MIC P. aeruginosa; for MIC P. aeruginosa: resazurin, 6 h, mean ± SD
Method in brief: as §1

[6] = system: S. aureus ATCC 12600; test: Antibacterial resazurin assay, S. aureus; format: cell-based, Staphylococcus aureus; details: for MIC S. aureus: resazurin, 6 h, mean ± SD; for MIC: Staphylococcus aureus, ATCC12600, 6 h, read-out: MIC S. aureus
Method in brief: as §1

[7] = system: MDA‐MB‐231 triple‐negative breast cancer (TNBC) cell line; test: Resazurin cytotoxicity assay, MDA-MB-231; format: cell-based; details: for IC50: read-out: IC50 MDA‐MB231; for SI (MDA‐MB231): selectivity index versus nontumorigenic MCF12A
Method in brief: (§3)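 Cells were seeded at 5.0 × 10^3 per well and left to attach overnight at 37 °C, 9% CO2, then treated with test compound for 96 h. A […] resazurin solution was added for 2–4 h at 37 °C and fluorescence read at ex 560/em 590 nm. Assays were run in triplicate, and IC50 was obtained by nonlinear regression.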

[8] = system: HCC70 TNBC cell line; test: Resazurin cytotoxicity assay, HCC70; format: cell-based; details: for IC50: read-out: IC50 HCC70; for SI (HCC70): selectivity index versus nontumorigenic MCF12A
Method in brief: as §3

[9] = system: MCF‐7 hormone receptor‐positive breast cancer cell line; test: Resazurin cytotoxicity assay, MCF7; format: cell-based; details: for IC50: read-out: IC50 MCF7; for SI (MCF7): selectivity index versus nontumorigenic MCF12A
Method in brief: as §3

[10] = system: S. aureus ATCC 12600; test: Time-kill kinetics, S. aureus; format: cell-based, Staphylococcus aureus; details: at 1x and 4x MICs, up to 5 h
Method in brief: as §2

[11] = system: HeLa cells; test: Cytotoxicity against HeLa cells; format: cell-based; details: Homo sapiens, read-out: IC50 HeLa cell
[12] = system: nontumorigenic breast epithelial cell line MCF12A; test: Resazurin cytotoxicity assay, MCF12A; format: cell-based; details: Homo sapiens, MCF-12A, 96 h, read-out: IC50 MCF12A
Method in brief: as §3

[13] = resazurin, 96 h, mean ± SD (n = 3)

Compound | MIC K. pneumoniae [1] | MIC S. aureus [6] | MIC E. coli [2] | MIC A. baumannii [4] | MIC P. aeruginosa [5] | IC50 [7, 13] | SI (MDA‐MB231) [7] | IC50 [8, 13] | SI (HCC70) [8] | IC50 [9, 13] | SI (MCF7) [9] | further results
CCn1cc(C(=O)O)c(=O)c2ccc(C)nc21 [Nalidixic acid, reference compound] | – | – | – | – | – | – | – | – | – | – | – | MIC [1]: 28.8 ± 1.09 µM (≈ 6.7 µg/mL); MIC [2]: 0.47 ± 0.22 µM (≈ 0.109 µg/mL); Bactericidal endpoint, E. coli, in words [3]: did not achieve bactericidal endpoints; MIC [4]: 1.28 ± 0.92 µM (≈ 0.297 µg/mL); MIC [5]: 0.17 ± 0.01 µM (≈ 0.0395 µg/mL)
tetraperbenzoyl rhizochalinin [Compound 2c] | >50 µM | >50 µM | >50 µM | >50 µM | >50 µM | – | – | – | – | – | – | –
rhizochalinin C [Compound 3b] | >50 µM | >50 µM | >50 µM | >50 µM | >50 µM | 6.78 ± 1.2 µM | 4.3 | 6.43 ± 1.1 µM | 4.5 | 26.4 ± 1.2 µM | 1.1 | –
oceanin [Compound 4b] | >50 µM | >50 µM | >50 µM | >50 µM | >50 µM | 6.36 ± 1.4 µM | 10.4 | 117 ± 1.4 µM | 0.6 | 8.39 ± 1.39 µM | 7.9 | –
pentaperbenzoyl rhizochalinin C [Compound 3c] | >50 µM | >50 µM | >50 µM | >50 µM | >50 µM | – | – | – | – | – | – | –
CO[C@@H]1[C@@H](OC(N)=O)[C@@H](O)[C@H](Oc2ccc3c(O)c(NC(=O)c4ccc(O)c(CC=C(C)C)c4)c(=O)oc3c2C)OC1(C)C [Novobiocin, reference compound] | – | – | – | – | – | – | – | – | – | – | – | Bactericidal endpoint, S. aureus, in words [10]: did not achieve bactericidal endpoints; MIC [6]: 0.002 ± 0.002 µM (≈ 0.00123 µg/mL)
N.N.[Cl][Pt][Cl] [Cisplatin, reference compound] | – | – | – | – | – | 18.1 ± 1.2 µM | 0.6 | 2.6 ± 1.2 µM | 4.5 | 4.4 ± 1.2 µM | 2.5 | –
pentaperbenzoyl oceanin [Compound 4c] | >50 µM | >50 µM | >50 µM | >50 µM | >50 µM | – | – | – | – | – | – | –
C[C@@H](N)[C@H](O)CCCCCCCC(=O)CCCCCCCCCCCCCC[C@@H](O[C@@H]1O[C@H](CO)[C@H](O)[C@H](O)[C@H]1O)[C@@H](C)N [Compound 2, rhizochalin] | – | – | – | – | – | – | 1.0 | – | 2.2 | – | 1.8 | MIC [1]: 8.52 ± 3.1 µM (≈ 5.39 µg/mL); IC50 ([7]; Homo sapiens, MDA-MB-231, 96 h): 4.59 ± 1.22 µM; IC50 ([8]; Homo sapiens, HCC70, 96 h): 1.94 ± 1.13 µM; MIC [6]: 3.64 ± 0.47 µM (≈ 2.3 µg/mL); MIC [2]: 6.15 ± 0.04 µM (≈ 3.89 µg/mL); MIC [4]: 6.29 ± 0.02 µM (≈ 3.98 µg/mL); MIC [5]: 3.84 ± 0.82 µM (≈ 2.43 µg/mL); IC50 [11]: 7.11 µM; IC50 [12]: 4.25 ± 1.28 µM; IC50 ([9]; Homo sapiens, MCF7, 96 h): 2.43 ± 1.17 µM
CC(N)C(O)CCCCCCCCCCCCCCC(=O)CCCCCCCC(O)C(C)N (stereo not shown) [Compound 2b, rhizochalinin] | 23.78 ± 0.15 µM (≈ 11.2 µg/mL) | – | 49.1 ± 3.42 µM (≈ 23.1 µg/mL) | 55.7 ± 0.85 µM (≈ 26.2 µg/mL) | >50 µM | 6.78 ± 1.3 µM | 3.1 | 4.97 ± 1.2 µM | 4.2 | 21.4 ± 1.2 µM | 1.0 | –
